Assay results as given in paper PMC6410374 (Biomaterials science, 2019).

Legend:
humans = conditions: very low doses; idiosyncratic thrombocytopenia purpura; ref [13]; cited from earlier work
[1] = target: fluorescein-labeled rabbit polyclonal IgG (Oryctolagus cuniculus, UniProt P01870); assay: Microplate-based titration of IgG against Z15_EAK/EAK coacervate; assay type: binding; conditions: constant concentration of EAK; data not shown
IgG^800 = assay: In vivo IgG^800 retention in mouse footpads; parameters: species or system C57BL/6 mice
Procedure, shortened: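 Female C57BL/6 mice, 8–12 weeks old, under isoflurane (5% induction, 3% maintenance). Fluorescent IgG800 premixed with peptide coacervate or EAK was injected subcutaneously into one footpad (28G needle) without hair removal. Imaged before injection and every two days with near-infrared imaging at 255 μm resolution. Injection-site ROI was normalized to a non-injected background ROI; the 5-min signal was set as 100% (0.065 μg/μl). Ex vivo scans were taken at 800 channel.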

[2] = Congo red absorbance / fibrillization; assay type: physicochemical; conditions: EAK: upon exposure to high ionic strengths
Procedure, shortened: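 Congo red (1×, diluted from 10X stock in PBS) incubated with peptide for at least 1 h. Absorbance scanned across 400–600 nm on a microplate reader with 0 ms settle time. Peak position and shift read from spectra, with repeat scans over time.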

[3] = system: CD8 T cells from humans exposed to the human polyomavirus 2 protein; conditions: T cells of patients exposed to the virus; HLA-A*0201; ref [35]; cited from earlier work
IgG = conditions: read-out: binding constant for IgG; ref [20]; cited from earlier work

Sequence of fluorescein-labeled rabbit polyclonal IgG (P01870 101-323 limits assumed): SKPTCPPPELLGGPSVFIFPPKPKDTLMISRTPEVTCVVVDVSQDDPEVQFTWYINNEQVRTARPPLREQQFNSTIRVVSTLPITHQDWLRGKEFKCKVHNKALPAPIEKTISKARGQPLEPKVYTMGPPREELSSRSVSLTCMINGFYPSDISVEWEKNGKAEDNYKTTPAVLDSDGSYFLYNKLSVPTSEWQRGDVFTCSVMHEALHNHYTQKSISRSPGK

Substance: PRTX-100: Highly purified SpA developed as a therapeutic for idiosyncratic thrombocytopenia purpura
- safety in phase-I clinical trials (humans): safe

Substance: AEAEAKAKAEAEAKAK
- affinity constants of IgG titrated against EAK [1]: ambiguous affinity constants
- IgG^800 retained in footpad (IgG^800; after 4 days, 5 min signal = 100%): 8%
- antibody in draining lymph node (IgG^800; footpad injection, day 28): found in the draining lymph node
- fibril formation kinetics [2]: almost instantaneously

Substance: RIPLPNLNEDLTCGN
- T cell recall in vitro [3]: recalled in vitro

Substance: SpA: 42-kDa protein consisting of five homologous Fc-binding domains (E, D, A, B and C)
- Kd (IgG): ~20 nM
